Unmarked numbers belong to inactive results. Inconclusive results are not listed. Calls of active or inactive are those of the source.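 The calls were made as follows, unless noted: active = inhibition over a set limit, the all-compound mean plus 3 SD, in both replicate runs; inconclusive = over that limit in just one replicate run; inactive = at or under that limit in both runs.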
Columns and labels:
[1] = OD615 S. cerevisiae growth inhibition, permissive medium, pilot counter-assay, permissive growth control for S. cerevisiae lifespan shortening project (AID 705;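 active = growth inhibition above 25% in both replicates, a cutoff set 3 SD above the mean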); settings: OD615, 24 h, at 10 µM, active compounds read high
Outline: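 assay system = Saccharomyces cerevisiae strain carrying genetically modified DeaD replicative-lifespan system | medium = SC raffinose/galactose permissive medium | dosing = 10 µM single dose, 0.25% DMSO | schedule = 24 h compound exposure at 30 °C after 4 h pre-growth | measured by = OD at 615 nm | read-out basis = growth inhibition from lowered OD615 after 24 h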

[2] = Restrictive medium S. cerevisiae growth inhibition, OD615, pilot screen of yeast lifespan reduction project, restrictive growth control (AID 706;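 active = growth inhibition above a set limit, 3 SD over mean compound inhibition, in both replicates, cut at about 43% in these data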;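 also: modified DeaD lifespan yeast strain shifted to restrictive glucose medium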); settings: OD615, 48 h, at 10 µM, active compounds read high
Outline: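 Buffer or medium: CSMM-D glucose medium. Material: genetically modified Saccharomyces cerevisiae, DeaD replicative lifespan assay strain. Times: 48 h compound exposure at 30 °C. Measured by: optical density at 615 nm.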

[3] = viability gain of MRP-1-high H69AR cells under doxorubicin, pilot screen, MRP-1 activator project, CellTiter-Glo, duplicate (AID 807;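 active = viability increase at or above a cutoff of the median across tested compounds plus 3 SD, cut at about 8.5% in these data, passing the limit was not always enough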;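 also: compound pretreatment 18-22 h then 72 h combined with doxorubicin; 0% = doxorubicin alone and 100% = vehicle without doxorubicin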); settings: H69AR viability with doxorubicin, CellTiter-Glo luminescence; at 10 µM; active compounds read high
[4] = growth suppression of beta-catenin knockout HCT116, pilot screen, human colon tumor cells (AID 823;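 active = cell viability at or below a set limit in both duplicate runs, the limit being the all-compound median minus 4 SD, cut at about 23% in these data, passing the limit was not always enough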;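 also: 0% = wells killed by 20 µM Hyamine and 100% = untreated DMSO cell wells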); settings: CellTiter-Glo, 60 h, at 10 µM, active compounds read low
[5] = growth suppression of PTEN-deleted HCT116, pilot screen, cell-based, HCT116 clonal line, CellTiter-Glo (AID 824;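 active = viability at or below 27.92% in each of two runs, the all-compound median minus 4 SD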;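 also: 0% = 20 µM Hyamine control and 100% = vehicle cell control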); settings: 60 h, at 10 µM, active compounds read low
[6] = inhibitors of the yeast RAM network, pilot screen, dse1pr::URA3 reporter, 5-FOA selection (AID 869);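 also: 0% = DMSO wells with no growth and 100% = 10 µM 1-NA-PP1 with full growth; RAM network block rescues cells from 5-FOA so hits raise OD615 growth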; settings: S. cerevisiae dse1pr::URA3 5-FOA growth, OD615, 2 d; at 10 µM; active compounds read high; strain carries analog-sensitive mutant Cbk1 kinase
[7] = RAM signaling pathway blockade in yeast – S. cerevisiae, Pdr1DBD-CYC8 efflux-inhibited sensitized strain, primary screen (AID 1298;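 active = RAM network inhibition above 8.4% in each of two replicates, 3 SD over the compound average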;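 also: 0% = DMSO untreated cells without growth and 100% = 10 µM 1-NA-PP1 full growth; higher means more yeast growth rescued from 5-FOA killing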); settings: S. cerevisiae cbk1-as DSE1-URA3 strain, 5-FOA growth OD615, 2 d; at 50 µM; active compounds read high

CCNC(=O)c1c(N)sc2c1CCCCC2
growth inhibition [1]: -5.81%
growth inhibition [2]: 1.6%
viability increase [3]: -2.57%
viability [4]: 103%
viability [5]: 100%
inhibition [6]: 1.88%
RAM network inhibition [7]: 4.23%

O=C(Cn1c(=O)oc2ccccc21)N1CCN(c2ccc(N3CCOCC3)nn2)CC1
growth inhibition [1]: -0.78%
growth inhibition [2]: -14%
viability increase [3]: -2.65%
viability [4]: 101%
viability [5]: 101%
inhibition [6]: 1.31%
RAM network inhibition [7]: 2.63%

CC(C)CC(/C(O)=C(\C#N)c1nc2ccccc2[nH]1)N1C(=O)c2ccccc2C1=O (configuration not stated)
growth inhibition [1]: -13.3%
growth inhibition [2]: -18.9%
viability increase [3]: -2.01%
viability [4]: 82%
viability [5]: 73.3%
inhibition [6]: 3.05%
RAM network inhibition [7]: 4.23%

CC1=CC(C)(C)Nc2ccc(OC(=O)c3ccco3)cc21
growth inhibition [1]: 1.4%
growth inhibition [2]: -5.68%
viability increase [3]: -7.71%
viability [4]: 0.49% (active)
viability [5]: 0.6% (active)
inhibition [6]: 0.475%
RAM network inhibition [7]: 0.98%

CP(=O)(COC(=O)c1ccccc1)COC(=O)c1ccccc1
growth inhibition [1]: -20.8%
growth inhibition [2]: -19%
viability increase [3]: -0.63%
viability [4]: 100%
viability [5]: 96.5%
inhibition [6]: 3.13%
RAM network inhibition [7]: 1.26%

CCOc1ccc(-c2noc(CCC(=O)O)n2)cc1
growth inhibition [1]: 6.08%
growth inhibition [2]: -3.1%
viability increase [3]: 0.28%
viability [4]: 102%
viability [5]: 95.1%
inhibition [6]: 1.56%
RAM network inhibition [7]: 0.42%

CC(=O)c1cccc(NC(=O)c2cc(C(C)C)on2)c1
growth inhibition [1]: -14.6%
growth inhibition [2]: 0.275%
viability increase [3]: -1.46%
viability [4]: 104%
viability [5]: 97.7%
inhibition [6]: 0.785%
RAM network inhibition [7]: 0.94%

COc1ccc2c(Cl)c(C(=O)NC3CCS(=O)(=O)C3)sc2c1 (configuration not stated)
growth inhibition [1]: 1.61%
growth inhibition [2]: -6.69%
viability increase [3]: 2.14%
viability [4]: 93.3%
viability [5]: 99.3%
inhibition [6]: 1.92%
RAM network inhibition [7]: 1.43%

Cc1cc(C)cc(N(CC(=O)NCc2ccco2)S(=O)(=O)c2c(C)noc2C)c1
growth inhibition [1]: -22%
growth inhibition [2]: -17.1%
viability increase [3]: -4.19%
viability [4]: 95.2%
viability [5]: 84.5%
inhibition [6]: 2.42%
RAM network inhibition [7]: 5.53%

Cc1cccc(-n2c(Cc3cc(=O)[nH]c(=O)[nH]3)nnc2SCC(=O)N2CCCCC2)c1
growth inhibition [1]: 4%
growth inhibition [2]: 16.8%
viability increase [3]: -0.52%
viability [4]: 106%
viability [5]: 87.8%
inhibition [6]: 3.3%
RAM network inhibition [7]: -0.11%

CC(=O)c1ccc(OCC(O)COc2ccc(C(C)=O)cc2)cc1
growth inhibition [1]: -2.04%
growth inhibition [2]: -4.87%
viability increase [3]: 0.11%
viability [4]: 96.2%
viability [5]: 94.7%
inhibition [6]: 1.22%
RAM network inhibition [7]: 0.16%

CC(C)N1CC(O)=C(c2ccccc2)C1=N
growth inhibition [1]: 2.25%
growth inhibition [2]: -15.7%
viability increase [3]: -0.1%
viability [4]: 96.5%
viability [5]: 97.2%
inhibition [6]: 0.86%
RAM network inhibition [7]: 4.5%

CC(=NCc1cccnc1)C1=C(O)c2ccccc2C1=O
growth inhibition [1]: -0.03%
growth inhibition [2]: 9.76%
viability increase [3]: -0.85%
viability [4]: 97.2%
viability [5]: 96.4%
inhibition [6]: 0.665%
RAM network inhibition [7]: -0.3%

Cc1ccc(-n2c(SCC(N)=O)nc3c([nH]c4ccccc43)c2=O)cc1
growth inhibition [1]: -15.5%
growth inhibition [2]: -5.78%
viability increase [3]: -2.14%
viability [4]: 91.3%
viability [5]: 87.5%
inhibition [6]: 0.24%
RAM network inhibition [7]: -0.05%

COc1ccccc1N1C(=O)N(C(C)=O)C2C1Nc1ccccc1N2C (configuration not stated)
growth inhibition [1]: -2.22%
growth inhibition [2]: -10%
viability increase [3]: -5.51%
viability [4]: 78.2%
viability [5]: 86.5%
inhibition [6]: 1.71%
RAM network inhibition [7]: 4.65%

CC(=O)Nc1nc2c(F)cccc2s1
growth inhibition [1]: -14.9%
growth inhibition [2]: -3%
viability increase [3]: -2.43%
viability [4]: 96.5%
viability [5]: 91.2%
inhibition [6]: 1.6%
RAM network inhibition [7]: 7.94%

CCOC(=O)N1CCN(C(=O)c2ccc3c(c2)N(CC)CCS3)CC1
growth inhibition [1]: -2.54%
growth inhibition [2]: 2.25%
viability increase [3]: -0.26%
viability [4]: 101%
viability [5]: 97%
inhibition [6]: 1.89%
RAM network inhibition [7]: -1.13%

CCOc1ccccc1C1N(c2ccc(OC)cc2)C(=O)C2CCCN21 (configuration not stated)
growth inhibition [1]: -3.72%
growth inhibition [2]: -10.4%
viability increase [3]: -0.9%
viability [4]: 99.8%
viability [5]: 101%
inhibition [6]: 2.9%
RAM network inhibition [7]: -1.29%

O=C(CCS(=O)(=O)c1cccc2nsnc12)N1CCN(C(=O)c2ccco2)CC1
growth inhibition [1]: -2.63%
growth inhibition [2]: -12.5%
viability increase [3]: -4.22%
viability [4]: 103%
viability [5]: 102%
inhibition [6]: 0.36%
RAM network inhibition [7]: 1.07%

O=C(Nc1ccc(F)cc1F)N1CCN(C/C=C/c2ccccc2)CC1
growth inhibition [1]: -1.48%
growth inhibition [2]: 2.67%
viability increase [3]: 0.1%
viability [4]: 86.7%
viability [5]: 89%
inhibition [6]: 2.04%
RAM network inhibition [7]: 0.95%

CCOC(=O)c1ccc(N2C(=O)CC(C3CCCO3)C2=O)cc1 (configuration not stated)
growth inhibition [1]: 4.47%
growth inhibition [2]: 1.21%
viability increase [3]: -2.28%
viability [4]: 101%
viability [5]: 94.3%
inhibition [6]: 0.84%
RAM network inhibition [7]: 2.15%

O=c1c2c3c(sc2nc2n1CCCCC2)CCCC3
growth inhibition [1]: -12.6%
growth inhibition [2]: -15.5%
viability increase [3]: -1.02%
viability [4]: 90.4%
viability [5]: 85.6%
inhibition [6]: 0.635%
RAM network inhibition [7]: 0.62%

COc1ccc(NC(=O)C2CCCNC2)cc1OCC(C)C (configuration not stated)
growth inhibition [1]: -15.2%
growth inhibition [2]: -19.2%
viability increase [3]: -1.5%
viability [4]: 98.4%
viability [5]: 97%
inhibition [6]: 1.75%
RAM network inhibition [7]: 2.92%

COc1cc(C2NC(=O)NC(C)=C2C(=O)OC2CCCCC2)cc(Br)c1O (configuration not stated)
growth inhibition [1]: -9.15%
growth inhibition [2]: -9.77%
viability increase [3]: 0.18%
viability [4]: 82.1%
viability [5]: 77.3%
inhibition [6]: 0.33%
RAM network inhibition [7]: 8.82%

COc1cc2c(cc1OC)C(C(=O)NC1CC1)C1c3ccccc3CCN1C2=O (configuration not stated)
growth inhibition [1]: -17.8%
growth inhibition [2]: -13.4%
viability increase [3]: -1.28%
viability [4]: 95.8%
viability [5]: 97.3%
inhibition [6]: 0.58%
RAM network inhibition [7]: 0.1%

COc1ccc(C2N(c3cccc(Cl)c3)C(=O)C3CCCN32)cc1 (configuration not stated)
growth inhibition [1]: 6.5%
growth inhibition [2]: 6.72%
viability increase [3]: -2.85%
viability [4]: 102%
viability [5]: 98.1%
inhibition [6]: 0.115%
RAM network inhibition [7]: -1.65%

c1cncc(-c2noc(-c3ccco3)n2)c1
growth inhibition [1]: -5.2%
growth inhibition [2]: 7%
viability increase [3]: 1.76%
viability [4]: 96.7%
viability [5]: 94.2%
inhibition [6]: 1.41%
RAM network inhibition [7]: 4.61%

Cc1ccc(S(=O)(=O)n2ccnc2)cc1C
growth inhibition [1]: -7.98%
growth inhibition [2]: -8.12%
viability increase [3]: -0.49%
viability [4]: 96.1%
viability [5]: 88.9%
inhibition [6]: 1.86%
RAM network inhibition [7]: 2.35%

C=CCNC(=O)c1ccc(C)cc1Cl
growth inhibition [1]: -13.3%
growth inhibition [2]: -2.44%
viability increase [3]: -0.26%
viability [4]: 95.5%
viability [5]: 94.5%
inhibition [6]: 1.02%
RAM network inhibition [7]: 1.37%

Cc1cccc(N2CCN(C(=O)C3CCN(c4nnc(-n5cccc5)s4)CC3)CC2C)c1 (configuration not stated)
growth inhibition [1]: -6.52%
growth inhibition [2]: -21.5%
viability increase [3]: -1.6%
viability [4]: 40.1%
viability [5]: 45%
inhibition [6]: 0.825%
RAM network inhibition [7]: 2.84%

Cc1cccc(N(C)S(=O)(=O)c2cccc3nsnc23)c1
growth inhibition [1]: -12%
growth inhibition [2]: -17.9%
viability increase [3]: -4.32%
viability [4]: 92.5%
viability [5]: 89%
inhibition [6]: 0.325%
RAM network inhibition [7]: 4.78%

CC(C)c1nc(SCC(=O)Nc2ccc3c(c2)OCCO3)c2c(=O)n(C)c(=O)n(C)c2n1
growth inhibition [1]: 0.9%
growth inhibition [2]: 4.21%
viability increase [3]: -2.28%
viability [4]: 85.4%
viability [5]: 84.4%
inhibition [6]: 3.59%
RAM network inhibition [7]: 5.72%

COC(=O)c1ccc(N2C(=O)CC(Sc3n[nH]c(C)n3)C2=O)cc1 (configuration not stated)
growth inhibition [1]: 38.2% (active)
growth inhibition [2]: 19%
viability increase [3]: 1.12%
viability [4]: 96.6%
viability [5]: 93.2%
inhibition [6]: 1.42%
RAM network inhibition [7]: 2.32%

Cc1onc(-c2ccccc2)c1C(=O)Nc1cccc(C#N)c1
growth inhibition [1]: -20.3%
growth inhibition [2]: -6.79%
viability increase [3]: -2.52%
viability [4]: 96.5%
viability [5]: 88.5%
inhibition [6]: 2.92%
RAM network inhibition [7]: 4.56%

C=CCn1c(O)c(C2=c3ccccc3=NC2=O)s/c1=N/c1nccs1
growth inhibition [1]: -9.64%
growth inhibition [2]: -9.09%
viability increase [3]: -7.95%
viability [4]: 42.1%
viability [5]: 36%
inhibition [6]: 0.115%
RAM network inhibition [7]: 5.25%

COCCCNc1oc(-c2ccccc2F)nc1C#N
growth inhibition [1]: -13.2%
growth inhibition [2]: -15.9%
viability increase [3]: 2.02%
viability [4]: 105%
viability [5]: 97.2%
inhibition [6]: -0.74%
RAM network inhibition [7]: 0.89%

From PubChem BioAssay
